Most compounds without a hit are left out; they make up all but 2.6% or so of the library.
SIRT5 block: SIRT5 desuccinylase inhibitors, primary screen, biochemical, fluorescence imaging, single point, set 5 | 330,000 tested, 1.1% active | inhibition, % at 15 µM | NAD-dependent protein deacylase sirtuin-5, mitochondrial (Homo sapiens), Q9NXA8 | Purified SirT5, succinyl-peptide AMC, trypsin-coupled fluorescence; in the data active = inhibition above about 15%
Target sequence (Q9NXA8 whole entry, looked up): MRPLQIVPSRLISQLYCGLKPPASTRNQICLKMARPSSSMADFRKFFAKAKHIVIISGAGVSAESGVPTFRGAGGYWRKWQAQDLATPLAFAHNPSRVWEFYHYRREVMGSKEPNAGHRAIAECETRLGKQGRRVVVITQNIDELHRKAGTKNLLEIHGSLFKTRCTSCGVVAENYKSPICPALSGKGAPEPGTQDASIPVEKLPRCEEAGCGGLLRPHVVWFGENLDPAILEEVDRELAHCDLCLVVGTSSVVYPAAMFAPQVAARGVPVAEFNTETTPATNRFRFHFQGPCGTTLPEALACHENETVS
UCH37 DUB inh: inhibitors of human UCH37 deubiquitinase, primary screen, biochemical, Ub-AMC cleavage, fluorescence; Ubiquitin carboxyl-terminal hydrolase isozyme L5 (Homo sapiens), Q9Y5K5; purified proteasome/UCH37; inhibition, % (no concentration beside the values); 330,000 tested, 0.33% active; AID 588478, 2011;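 active = mean inhibition over replicate wells above about 20%, limit read from the data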;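 also: 0% = compound-free wells with enzyme and 100% = wells lacking proteasome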
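Material: Human UCH37 enzyme supplied as purified proteasome complex | Schedule: 30 min compound-proteasome preincubation then 25 min substrate reaction, room temperature | Detection: AMC fluorescence from Ub-AMC cleavage, excitation 355 nm, emission 460 nm | Benchmarks: Wells without proteasome as full block, compound-free enzyme plus substrate as uninhibited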
NSD2 inh: NSD2 histone methyltransferase inhibitors, primary screen, biochemical, AlphaScreen, single concentration, set 2. 310,000 tested, 0.54% active. inhibition, % at 12.5 µM. AID 743445, 2014. NSD2 peptide methylation, 120 min. Histone-lysine N-methyltransferase NSD2 (Homo sapiens), O96028; in the data active = inhibition above about 50%
FGF22 binding: binders of human FGF22 protein, primary screen, FGF22 synaptogenesis inhibitor project, biophysical, thermal shift, single point. Fibroblast growth factor 22 (Homo sapiens), Q9HCT0. recombinant FGF22 thermal shift, SYPRO orange fluorescence; percent of sucrose octasulfate shift, DMSO zero. activity (Tm shift, normalised), % at 9.99 µM. 340,000 tested, 1.5% active. AID 651658, 2012;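 active = mean Tm shift, scaled 0 neutral to 100 positive control, at about 1.3% or above, every replicate too, limit read from the data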
Target sequence (Q9HCT0 whole entry, looked up): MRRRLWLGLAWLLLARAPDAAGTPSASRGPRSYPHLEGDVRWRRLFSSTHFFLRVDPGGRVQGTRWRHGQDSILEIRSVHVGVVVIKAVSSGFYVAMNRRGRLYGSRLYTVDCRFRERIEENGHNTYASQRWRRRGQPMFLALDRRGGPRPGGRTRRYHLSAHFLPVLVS
Casp6 inh: human caspase-6 inhibitors, primary screen, biochemical, VEID-R110 fluorescence, single point, set 2 | P55212 | purified caspase-6, Z-VEID-R110 cleavage fluorescence | inhibition, % at 12.5 µM | 350,000 tested, 0.53% active | AID 686996, 2013;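 active = mean inhibition across replicates at least about 35%, with every replicate also reaching that limit, limit read from the data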;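 also: 0% = median of neutral control wells and 100% = no fluorescence left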
Starred values were filed as active, the others as inactive; . = not tested or not shown; ! = not confirmed by another sample.

SMILES	SIRT5 block	UCH37 DUB inh	NSD2 inh	FGF22 binding	Casp6 inh
CN(C)CCN(Cc1ccccc1)S(=O)(=O)c1ccc(-c2ccc(=O)[nH]n2)s1	16*	5	.	0	-5
CC1(C)Cc2ccccc2C(C(=O)c2ccccc2)=N1	-2	0	-1	0	-3
CN(C)C(=O)c1cc(C(=O)c2ccc(C(F)(F)F)cc2F)c[nH]1	34*	4	.	0	-4
CCc1c(C)[nH]c(C(=O)OCc2ccccc2)c1C	-2	4	3	43*	-2
CCOC(=O)c1c[nH]n2c(=S)ncnc12	.	.	-1	43*	-4
COc1cc(C(=O)NCCN2CCCC2)cc(OC)c1OC	.	-2	1	.	.
O=C(C[C@@H]1C[C@H]2c3cc(NC(=O)Nc4ccccc4F)ccc3O[C@H]2[C@H](CO)O1)NC1CCCC1	0	.	.	0	99*
CN1C(=O)c2ccccc2Cc2c(NCc3ccccc3)ncnc21	.	.	0	43*	3
Cc1ccc(C)c(N2CCN(C(=O)CCS(=O)(=O)c3ccc4c(c3)NC(=O)CO4)CC2)c1	0	2	-1	0	71*
NS(=O)(=O)c1ccc(N=NN2CCCCC2)cc1	-1	5	-4	43*	2
COc1ccc(CNC(=O)C(c2ccncc2)N(C(=O)Cc2cccs2)c2ccccc2)cc1 (stereo not given)	-2	0	-2	0	-1
CCCCN1Cc2c(nc3cc(-c4ccco4)[nH]n3c2=O)C1=O	-9	.	6	0	44*
Cn1cnc(CCNC(=O)C[C@H]2CC[C@@H]3[C@H](COC[C@H](O)CN3C(=O)C3CCCC3)O2)c1	35*!	.	.	0	0
Cc1ccc(NC(=O)c2ccc3c(c2)CCN3S(C)(=O)=O)cc1	20*	.	-3	0	-1
CCOC(=O)c1nn(-c2ccc(C)cc2)cc1O	.	-2	1	.	.
CCc1ccc(NC(=O)CNCc2ccc(OC)c(OC)c2)cc1	-1	4	-1	0	2
COc1cc(/C=C/C(=O)O)cc(S(=O)(=O)Nc2cc(Cl)c(Cl)cc2Cl)c1OC	17*	4	1	.	0
Cc1ccccc1S(=O)(=O)N[C@H]1CC[C@@H](CCn2cc(Cc3ccccc3)nn2)O[C@@H]1CO	2	.	.	0	2
COc1ccc(-c2cc(C(=O)NC(Cc3cc4ccccc4[nH]3)C(=O)O)c(C)o2)cc1OC (stereo not given)	1	2	.	0	48*
O=c1cc(CSc2nnnn2-c2ccc(O)cc2)nc2sccn12	38*	4	-2	0	5
O=C(C[C@@H]1CC[C@H](NC(=O)Nc2cc(F)ccc2F)[C@@H](CO)O1)NCc1ccc2c(c1)OCO2	1	.	.	0	2
C[C@@H]1CN([C@@H](C)CO)C(=O)c2cccc(NC(=O)C3CCOCC3)c2O[C@H]1CN(C)Cc1ccc(C(=O)Nc2ccccc2N)cc1	0	.	.	-1	-1
O=C(C1CCCC1)N1CC2(C1)[C@H](c1ccccc1)[C@H](CO)N2Cc1ccc(Cl)cc1	-2	.	.	.	2
CCOc1cc(N2CCOCC2)c(OCC)cc1NC(=O)c1ccc(C)cc1	-4	4	0	0	2
CCN(CC(=O)Nc1ccc(NC(C)=O)cc1)C(=O)C(c1ccccc1)c1ccccc1	-3	3	0	43*	-1
SMILES	SIRT5 block	UCH37 DUB inh	NSD2 inh	FGF22 binding	Casp6 inh
Cc1nc(SCc2ccc(O)c([N+](=O)[O-])c2)c([N+](=O)[O-])[nH]1	9	20*	5	0	3
C[C@@H]1CN([C@@H](C)CO)C(=O)c2cc(NS(=O)(=O)c3ccccc3)ccc2O[C@@H]1CN(C)S(C)(=O)=O	3	.	.	1	2
Cc1ccc(C(=O)c2ccc([N+](=O)[O-])cc2)cc1	.	0	25	.	.
COc1ccc(-c2noc(CCCC(=O)NC3CCCCC3)n2)cc1OC	-4	-1	0	0	-4
O=C(C[C@@H]1CC[C@H]2[C@@H](COC[C@H](O)CN2C(=O)C2CCCC2)O1)NCc1ccncc1	5	.	.	0	1
O=C(NCCN1CCOCC1)c1ccc(CSc2nc3ccncc3n2Cc2ccc(F)cc2)cc1	-1	6	-5	44*	0
Nc1nc(Sc2ccc([N+](=O)[O-])c3nonc23)c2[nH]cnc2n1	.	.	36	0	72*
Cc1cc(Cl)ccc1OCC(=O)NCC(=O)NN=Cc1ccco1	.	1	.	.	.
CCn1c2ccccc2c2cc(N)ccc21	.	-65	-6	.	.
CCC(=O)N[C@@H]1CC[C@@H](CC(=O)NCc2ccccc2OC)O[C@H]1CO	0	.	.	-1	5
Cc1ccc(NC(=O)C2CCCN2C(=O)Oc2ccccc2)cc1 (stereo not given)	.	0	.	.	.
COC(=O)c1sccc1-c1ccc(C=NOC(=O)c2cccs2)o1	.	-37	.	.	.
CC(=O)c1ccc(NC(=O)CSc2nc(C)cc(C)c2C(N)=O)cc1	-1	2	-2	43*	-5
O=C(NCc1cccnc1)c1ccc(Cn2c(=S)[nH]c3ccc(Br)cc3c2=O)cc1	16*	3	0	0	-5
O=C1C=C(Nc2cccc3cccnc23)c2ccccc2C1=O	3	.	104*	0	29
CC(=O)Nc1ccc(S(=O)(=O)Nc2nc3ccccc3nc2Nc2ccc(C(=O)O)c(O)c2)cc1	47*	10	48	.	73*
CCN(c1ccccc1)S(=O)(=O)c1cc(NC(=O)CSc2nccc(=O)[nH]2)ccc1Cl	.	.	-2	.	.
C[C@H]1CN([C@@H](C)CO)C(=O)c2c(c3ccccc3n2C)-c2ccccc2CO[C@H]1CN(C)Cc1cccc2c1OCCCO2	21*	.	.	0	-1
O=C(C[C@@H]1CC[C@@H](NC(=O)c2cccnc2)[C@@H](CO)O1)NCc1ccncn1	-4	.	.	0	1
